Experimental data of several laboratories.
Compare with care: the assays were run in different laboratories.
Target: NT-3 growth factor receptor (NTRK3, Homo sapiens, UniProt Q16288)

CN(C)c1nccc(-c2cnn3ncccc23)n1 has a remaining binding of 72% (binding; 1 µM).
The remaining binding of CCC(=O)N[C@H]1CC[C@@H](C(=O)N(C)c2ccc(-c3nc4ccccc4o3)cc2)C1 is reported as 32% (cell-free assay; competition with immobilised ligand; 1 µM).
For COc1cnc(Nc2cccc(S(N)(=O)=O)c2)nc1N1CCN(c2ccccc2)C(=O)C1, the remaining binding was 100% (binding; competition with immobilised ligand; 1 µM).
CCN1CCN(Cc2ccc(C(=O)Nc3ccc(C)c(Oc4ccc5c(c4)CC(=O)N5)c3)cc2C(F)(F)F)CC1 gave a remaining binding of 68% (binding; competition with immobilised ligand; 1 µM).
For CN(CCCC(F)(F)F)c1nccc(-c2cnn3ncccc23)n1, the remaining binding was 100% (binding; 1 µM).
With O=C(NCc1ncc(C(F)(F)F)cc1Cl)c1ccc2c(c1)C1(CCS(=O)(=O)CC1)[C@@H](C1CC1)N2S(=O)(=O)c1ccc(F)cc1 the remaining binding was 71% (cell-free assay; competition with immobilised ligand; 1 µM).
For O=C(c1ccc(Nc2nccc(-c3cc4ccccc4s3)n2)cc1)N1CCC(N2CCCC2)CC1, the remaining binding was 71% (binding; competition with immobilised ligand; 1 µM).
Nc1ncc2c(n1)-c1c([nH]c3ccc(C#CC4CC4)cc13)CCCC2 has a remaining binding of 99% (binding; competition with immobilised ligand; 1 µM).
For O=C(NCCCN1CCOCC1)c1ccc(Nc2ncc(Cl)c(-c3ccc(Cl)s3)n2)cc1, the remaining binding was 46% (binding; competition with immobilised ligand; 1 µM).
For CO[C@@H](C)c1c(Nc2ccc([C@H](N(C)C(=O)C3CCS(=O)(=O)CC3)C(F)(F)F)cc2)cnc2cc(Cl)nn12, the remaining binding was 100% (cell-free assay; competition with immobilised ligand; 1 µM).
The remaining binding of C[C@@H](c1ccc(-n2cnc3c(N)ncnc32)cc1)N1CCc2nn(C)c(Cc3ccccc3)c2C1=O is reported as 40% (binding; competition with immobilised ligand; 0.1 µM).
O=C(NCCCN1CCOCC1)c1ccc(Nc2nccc(-c3cc4ccccc4s3)n2)cc1 has a remaining binding of 75% (binding; competition with immobilised ligand; 1 µM).
The remaining binding of Cc1cnn2ncc(-c3ccnc(N(C)C)n3)c2c1 is reported as 73% (binding; 1 µM).
CN1CCN(c2cnc3c(C4CCN(C(=O)c5ccc(OC(F)(F)F)cc5N)CC4)ncnc3c2)CC1 has a remaining binding of 100% (cell-free assay; competition with immobilised ligand; 1 µM).
CN(C)c1nccc(-c2cnc3ncccn23)n1 has a remaining binding of 78% (binding; 1 µM).
With O=C(Nc1cccnn1)N1CC(C/C=C/c2cncc(Oc3ccc(C(F)(F)F)cn3)n2)C1 the remaining binding was 85% (cell-free assay; competition with immobilised ligand; 1 µM).
For C[C@@H]1CCN(c2nccc(-c3cnn4ncccc34)n2)C1, the remaining binding was 70% (binding; 1 µM).
With O=c1nc(-c2ccccn2)sc2ccccc12 the remaining binding was 72% (cell-free assay; competition with immobilised ligand; 1 µM).
c1cnn2ncc(-c3ccnc(N4CCC45COC5)n3)c2c1 gave a remaining binding of 73% (binding; 1 µM).
For O=C(NCC1CCOCC1)c1n[nH]cc1NC(=O)c1c(F)cccc1F, the remaining binding was 98% (binding; competition with immobilised ligand; 1 µM).
The remaining binding of C[C@H](NC(=O)c1cnc2n1[C@](C)(Cc1ccc(C#N)cc1)C(=O)N2c1cc(Cl)c(F)c(Cl)c1)C(=O)NC1(c2ccccn2)CC1 is reported as 100% (cell-free assay; competition with immobilised ligand; 1 µM).
With N[C@H]1CCN(c2nccc(-c3cnn4ncccc34)n2)C1 the remaining binding was 85% (binding; 1 µM).
